The record followed here is ChEMBL document CHEMBL4396873, “Discovery of Potent, Selective, and Short-Acting Peptidic V2 Receptor Agonists” (J Med Chem, 2019).

Active and inactive are the calls of the source. The rule behind the calls is not given here. Numbered stars: 1 amine (or outer) side, 2 acyl side, 3 side chain; on linkers, the order of the positions; unused ones are H or OH. Bridge positions count the residues as written; N and C are the ends. Square brackets hold non-standard residues; d marks the D form. Peptide text beside a SMILES is read from it. * marks the point of attachment. Phe(4-Cl) = N[C@@H](Cc1ccc(Cl)cc1)C(=O)O; Phe(4-F) = N[C@@H](Cc1ccc(F)cc1)C(=O)O; 2Thi = N[C@@H](Cc1cccs1)C(=O)O; Agmatine = N=C(N)NCCCCN*; Thz = O=C(O)[C@@H]1CSCN1; X1 = O=C(CCC[*:2])[*:1]

Data set [1] in a line: Protein binding in rat plasma at 200 to 1000 ng/ml measured after 15 mins by UC-LC/MS/MS analysis. Type of data set: ADME, cell-free. The following applies: read-out: PPB (converted). The method in brief: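 Peptide spiked into rat plasma to final 200-1000 ng/mL, incubated 15 min at 37 °C, ultracentrifuged at 773,000 xg for 30 min at 37 °C; middle-layer sample quantified by LC/MS/MS; binding (%) = (Ci − Cm)/Ci × 100; quadruplicate.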

The nature of data set [2]: Non-renal clearance in nephrectomized Sprague-Dawley rat at 0.1 mg/kg, iv administered as cassette dose by LC-MS/MS analysis. Type of data set: ADME, organism-based. The following applies: in vivo.
Data set [3] concerns the target Vasopressin V1a receptor (Homo sapiens, UniProt P37288). Kind of data set: Agonist activity at recombinant human V1a receptor expressed in HEK293 cells up to 1000 nM measured after 5 hrs by luciferase reporter gene assay. It is filed as cell-based. The following applies: hek293, 5 h.
Data set [4] has as its target T1, Oxytocin receptor (Homo sapiens) (UniProt P30559).
T1 sequence (whole entry): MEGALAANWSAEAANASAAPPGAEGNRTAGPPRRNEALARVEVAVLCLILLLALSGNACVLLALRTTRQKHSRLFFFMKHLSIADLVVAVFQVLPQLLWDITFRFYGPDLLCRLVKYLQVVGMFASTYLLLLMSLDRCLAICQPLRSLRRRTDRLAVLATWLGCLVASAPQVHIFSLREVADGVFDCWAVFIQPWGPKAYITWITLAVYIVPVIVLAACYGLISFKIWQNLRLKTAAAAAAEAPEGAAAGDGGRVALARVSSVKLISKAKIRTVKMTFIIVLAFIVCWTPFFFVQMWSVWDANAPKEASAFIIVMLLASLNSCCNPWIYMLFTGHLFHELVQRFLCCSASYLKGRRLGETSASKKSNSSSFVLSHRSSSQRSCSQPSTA
Briefly: Agonist activity at human OTR stably expressed in CHOK1 cells up to 10000 nM by NFAT-luciferase reporter gene assay. Type of data set: cell-based.

Data set [5] can be described thus: Clearance in Sprague-Dawley rat at 0.1 mg/kg, iv administered as cassette dose by LC-MS/MS analysis. It is filed as ADME, organism-based. The following applies: in vivo.

Chain of Vasopressin V1a receptor (P37288 whole entry): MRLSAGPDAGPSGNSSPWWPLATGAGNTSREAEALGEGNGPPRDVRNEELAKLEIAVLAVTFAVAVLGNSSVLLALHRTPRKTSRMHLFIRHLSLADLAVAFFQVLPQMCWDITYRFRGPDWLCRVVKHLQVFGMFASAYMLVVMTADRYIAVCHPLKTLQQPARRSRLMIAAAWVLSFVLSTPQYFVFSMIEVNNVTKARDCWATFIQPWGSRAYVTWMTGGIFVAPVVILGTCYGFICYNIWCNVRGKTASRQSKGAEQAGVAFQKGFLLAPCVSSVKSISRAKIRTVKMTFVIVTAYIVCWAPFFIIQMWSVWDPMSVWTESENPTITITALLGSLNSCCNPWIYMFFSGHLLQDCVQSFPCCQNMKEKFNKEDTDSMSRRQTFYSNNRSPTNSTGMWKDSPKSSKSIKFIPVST

For `CCCNC(=O)[C@@H](CCCNC(=N)N)NC(=O)[C@@H]1CSCN1C(=O)[C@@H]1CSCCCC(=O)N[C@@H](Cc2ccc(Cl)cc2)C(=O)N[C@@H](Cc2cccs2)C(=O)N[C@@H](C(C)C)C(=O)N[C@@H](CC(N)=O)C(=O)N1`, the fraction unbound at […] in data set [1] is 0.17. The molecule also displayed a CL in data set [2] of 90%. Further, the Activity result in data set [3] is “Not Active”. Also, the result in data set [4] was inactive. Further, the clearance in data set [5] was 31 mL/min/kg.

Take `CC(C)[C@@H]1NC(=O)[C@H](Cc2ccc(F)cc2)NC(=O)[C@H](Cc2ccc(Cl)cc2)NC(=O)CCCSC[C@@H](C(=O)N2CCC[C@H]2C(=O)NCCCCNC(=N)N)NC(=O)[C@H](CC(N)=O)NC1=O` ([Phe(4-Cl)][Phe(4-F)]VNCP-Agmatine; linker N-5 via X1): the fraction unbound at […] in data set [1] is 0.06. Moreover, the Activity entry in data set [3] is recorded as “Not Active”. Also, the result in data set [4] was inactive. The molecule further yielded a clearance in data set [5] of 7.5 mL/min/kg.

Turning to `CC(C)CNC(=O)[C@@H](CCCNC(=N)N)NC(=O)[C@@H]1C[C@@H](O)CN1C(=O)[C@@H]1CSCCCC(=O)N[C@@H](Cc2ccc(Cl)cc2)C(=O)N[C@@H](Cc2cccs2)C(=O)N[C@@H](C(C)C)C(=O)N[C@@H](CC(N)=O)C(=O)N1`, in data set [1], the fraction unbound at […] is 0.13. The Activity entry in data set [3] is “Not Active”. In addition, the result in data set [4] was inactive. Moreover, in data set [5], the clearance was 7.8 mL/min/kg.

With `CC(C)CNC(=O)[C@H](CCCNC(=N)N)NC(=O)[C@@H]1CCCN1C(=O)[C@@H]1CSCCCC(=O)N[C@@H](Cc2ccc(Cl)cc2)C(=O)N[C@@H](Cc2cccs2)C(=O)N[C@@H](C(C)C)C(=O)N[C@@H](CC(N)=O)C(=O)N1`, the fraction unbound at […] in data set [1] is 0.16. In data set [3], the Activity entry is on record as “Not Active”. Further, the result in data set [4] was inactive. In data set [5], the clearance is 51 mL/min/kg.

Consider `CCNC(=O)[C@@H](CCCNC(=N)N)NC(=O)[C@@H]1CCCN1C(=O)[C@@H]1CSCCCC(=O)N[C@@H](Cc2ccc(Cl)cc2)C(=O)N[C@@H](Cc2cccs2)C(=O)N[C@@H](C(C)C)C(=O)N[C@@H](CC(N)=O)C(=O)N1`, for which, in data set [1], the fraction unbound at […] is 0.16. In data set [2], this molecule showed a CL of 49%. For the same molecule, the Activity entry in data set [3] was “Not Active”. For the same molecule, the outcome in data set [4] was inactive. In data set [5], the clearance was determined as 10 mL/min/kg.

For `CCNC(=O)[C@@H](CCCNC(=N)N)NC(=O)[C@@H]1C[C@@H](O)CN1C(=O)[C@@H]1CCSCCC(=O)N[C@@H](Cc2ccc(Cl)cc2)C(=O)N[C@@H](Cc2cccs2)C(=O)N[C@@H](C(C)C)C(=O)N[C@@H](CC(N)=O)C(=O)N1`, the fraction unbound at […] in data set [1] is 0.1. The CL in data set [2] worked out at 58%. The Activity entry in data set [3] is “Not Active”. Further, the result in data set [4] was inactive. The clearance in data set [5] was found to be 4 mL/min/kg.

In the case of `CC(C)CNC(=O)[C@@H](CCCNC(=N)N)NC(=O)[C@@H]1CCCN1C(=O)[C@@H]1CSCCCC(=O)N[C@@H](Cc2ccc(Cl)cc2)C(=O)N[C@@H](Cc2cccs2)C(=O)N[C@@H](C(C)C)C(=O)N[C@@H](CC(N)=O)C(=O)N1`, the fraction unbound at […] in data set [1] is 0.14. In data set [2], this molecule had a CL of 63%. Also, in data set [3], the Activity result is recorded as “Not Active”. The result in data set [4] was inactive. Further, the clearance in data set [5] is 24 mL/min/kg.

Take `CC(C)[C@@H]1NC(=O)[C@H](Cc2cccs2)NC(=O)[C@H](Cc2ccc(Cl)cc2)NC(=O)CCCSC[C@@H](C(=O)N2CCC[C@H]2C(=O)N[C@H](CCCNC(=N)N)C(=O)NC2CC2)NC(=O)[C@H](CC(N)=O)NC1=O`: the fraction unbound at […] in data set [1] is 0.09. In addition, the CL in data set [2] turned out to be 67%. The Activity result in data set [3] is given as “Not Active”. For the same molecule, in data set [4], the result was inactive. Besides, in data set [5], the clearance turned out to be 10 mL/min/kg.

As for `CC(C)[C@@H]1NC(=O)[C@H](Cc2ccc(F)cc2)NC(=O)[C@H](Cc2ccc(O)cc2)NC(=O)CCCSC[C@@H](C(=O)N2CCC[C@H]2C(=O)NCCCCNC(=N)N)NC(=O)[C@H](CC(N)=O)NC1=O` (Y[Phe(4-F)]VNCP-Agmatine; linker N-5 via X1), in data set [1], the fraction unbound at […] was 0.69. In data set [2], this molecule registered a CL of 45%. The Activity result in data set [3] was “Not Active”. Further, in data set [4], the outcome was inactive. The clearance in data set [5] amounted to 8.7 mL/min/kg.

As for `CC(C)[C@@H]1NC(=O)[C@H](Cc2ccc(F)cc2)NC(=O)[C@H](Cc2ccc(Cl)cc2)NC(=O)CCCSC[C@@H](C(=O)N2CSC[C@H]2C(=O)NCCCCNC(=N)N)NC(=O)[C@H](CC(N)=O)NC1=O` ([Phe(4-Cl)][Phe(4-F)]VNC[Thz]-Agmatine; linker N-5 via X1), in data set [1], the fraction unbound at […] is 0.04. In addition, in data set [2], the CL is given as 85%. The Activity result in data set [3] was “Not Active”. In addition, the result in data set [4] was inactive. This molecule also yielded a clearance in data set [5] of 9.9 mL/min/kg.

For `CC(C)[C@@H]1NC(=O)[C@H](Cc2cccs2)NC(=O)[C@H](Cc2ccc(Cl)cc2)NC(=O)CCCSC[C@@H](C(=O)N2CSC[C@H]2C(=O)NCCCCNC(=N)N)NC(=O)[C@H](CC(N)=O)NC1=O` ([Phe(4-Cl)][2Thi]VNC[Thz]-Agmatine; linker N-5 via X1), the fraction unbound at […] in data set [1] is 0.16. Moreover, in data set [2], the CL was found to be 90%. Besides, the Activity result in data set [3] is “Not Active”. Moreover, in data set [4], the result was inactive. This molecule yielded a clearance in data set [5] of 16 mL/min/kg.

On to `CCNC(=O)[C@@H](CCCNC(=N)N)NC(=O)[C@@H]1CSCN1C(=O)[C@@H]1CSCCCC(=O)N[C@@H](Cc2ccc(Cl)cc2)C(=O)N[C@@H](Cc2cccs2)C(=O)N[C@@H](C(C)C)C(=O)N[C@@H](CC(N)=O)C(=O)N1`, for which the fraction unbound at […] in data set [1] is 0.07. The same molecule yielded a CL in data set [2] of 80%. For the same molecule, the Activity result in data set [3] was “Not Active”. Besides, in data set [4], the result was inactive. The molecule also had a clearance in data set [5] of 28 mL/min/kg.

In the case of `CCNC(=O)[C@@H](CCCNC(=N)N)NC(=O)[C@@H]1CCCN1C(=O)[C@@H]1CSSCCC(=O)N[C@@H](Cc2ccc(Cl)cc2)C(=O)N[C@@H](Cc2ccccc2)C(=O)N[C@@H](C(C)C)C(=O)N[C@@H](CC(N)=O)C(=O)N1`, the fraction unbound at […] in data set [1] is 0.05. In data set [2], the CL was determined as 47%. Besides, the Activity entry in data set [3] was “Not Active”. The clearance in data set [5] is 7.1 mL/min/kg.

Take `CCCNC(=O)[C@@H](CCCNC(=N)N)NC(=O)[C@@H]1CCCN1C(=O)[C@@H]1CSCCCC(=O)N[C@@H](Cc2ccc(Cl)cc2)C(=O)N[C@@H](Cc2cccs2)C(=O)N[C@@H](C(C)C)C(=O)N[C@@H](CC(N)=O)C(=O)N1`: the fraction unbound at […] in data set [1] was 0.16. The molecule further returned a CL in data set [2] of 59%. Also, the Activity result in data set [3] was “Not Active”. In data set [4], the outcome was inactive. The same molecule came in with a clearance in data set [5] of 26 mL/min/kg.

Regarding `CCCCNC(=O)[C@@H](CCCNC(=N)N)NC(=O)[C@@H]1CCCN1C(=O)[C@@H]1CSCCCC(=O)N[C@@H](Cc2ccc(Cl)cc2)C(=O)N[C@@H](Cc2cccs2)C(=O)N[C@@H](C(C)C)C(=O)N[C@@H](CC(N)=O)C(=O)N1`, the fraction unbound at […] in data set [1] is 0.11. In data set [2], the CL is on record as 57%. In addition, the Activity result in data set [3] is recorded as “Not Active”. For the same molecule, the result in data set [4] was inactive. The clearance in data set [5] turned out to be 31 mL/min/kg.

`CC(C)[C@@H]1NC(=O)[C@H](Cc2cccs2)NC(=O)[C@H](Cc2ccc(Cl)cc2)NC(=O)CCCSC[C@@H](C(=O)N2CCC[C@H]2C(=O)N[C@H](CCCNC(=N)N)C(=O)NCC2CC2)NC(=O)[C@H](CC(N)=O)NC1=O`: the fraction unbound at […] in data set [1] is 0.16. The Activity result in data set [3] is given as “Not Active”. Also, the result in data set [4] was inactive. In addition, the clearance in data set [5] stood at 21 mL/min/kg.

Regarding `CC(C)CNC(=O)[C@@H](CCCNC(=N)N)NC(=O)[C@@H]1CCCN1C(=O)[C@@H]1CCSCCC(=O)N[C@@H](Cc2ccc(Cl)cc2)C(=O)N[C@@H](Cc2cccs2)C(=O)N[C@@H](C(C)C)C(=O)N[C@@H](CC(N)=O)C(=O)N1`, the Activity result in data set [3] is recorded as “Not Active”. In data set [4], the result was inactive.

In the case of `CC(C)CNC(=O)[C@@H](CCCNC(=N)N)NC(=O)[C@@H]1CCCN1C(=O)[C@@H]1CCSCCC(=O)N[C@@H](Cc2ccc(Cl)cc2)C(=O)N[C@@H](Cc2ccccc2)C(=O)N[C@@H](C(C)C)C(=O)N[C@@H](CC(N)=O)C(=O)N1`, the fraction unbound at […] in data set [1] was 0.05. The molecule further yielded a CL in data set [2] of 88%. Besides, in data set [3], the Activity entry is given as “Not Active”. Also, the result in data set [4] was inactive. Further, the clearance in data set [5] stood at 5.4 mL/min/kg.

Turning to `CC(C)[C@@H]1NC(=O)[C@H](Cc2cccs2)NC(=O)[C@H](Cc2ccc(Cl)cc2)NC(=O)CCCSC[C@@H](C(=O)N2CCC[C@H]2C(=O)N[C@H](CCCNC(=N)N)C(=O)NCc2ccccc2)NC(=O)[C@H](CC(N)=O)NC1=O`, in data set [1], the fraction unbound at […] was 0.1. This molecule also showed a CL in data set [2] of 84%. Also, in data set [3], the Activity result is on record as “Not Active”. Also, the outcome in data set [4] was inactive. For the same molecule, the clearance in data set [5] is 23 mL/min/kg.
